Converted amounts (≈) assume the structure as drawn.
How the values were obtained:
Bacillus subtilis [1] = experiment: Antibacterial activity against Bacillus subtilis ATCC 6633 by broth microdilution method; type: functional
Summary of the method: (§1)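 Broth microdilution in Mueller-Hinton broth No.2 (MHII) following CLSI guidelines. The MIC (μM) was read by visual end point. Each compound was tested in triplicate.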

Staphylococcus aureus [2] = experiment: Antibacterial activity against Staphylococcus aureus SG511 by broth microdilution method; type: functional; summary of the method: as §1
Micrococcus luteus [3] = experiment: Antibacterial activity against Micrococcus luteus ATCC 10240 by broth microdilution method; type: functional; summary of the method: as §1
Mycolicibacterium vaccae [4] = experiment: Antibacterial activity against Mycobacterium vaccae IMET10670 by broth microdilution method; type: functional; summary of the method: as §1
Acinetobacter baumannii [5] = experiment: Antibacterial activity against Acinetobacter baumannii ATCC 17961 by broth microdilution method; type: functional; summary of the method: as §1
Pseudomonas aeruginosa [6] = experiment: Antibacterial activity against wild type Pseudomonas aeruginosa K799 by broth microdilution method; type: functional; summary of the method: as §1
Pseudomonas aeruginosa [7] = experiment: Antibacterial activity against Pseudomonas aeruginosa K799/61 by broth microdilution method; type: functional; summary of the method: as §1
Escherichia coli [8] = experiment: Antibacterial activity against Escherichia coli DC0 by broth microdilution method; type: functional; summary of the method: as §1
Escherichia coli [9] = experiment: Antibacterial activity against Escherichia coli DC2 by broth microdilution method; type: functional; summary of the method: as §1
Micrococcus luteus [10] = experiment: Antibacterial activity against Micrococcus luteus ATCC 10240 at 0.1 mM incubated for 24 hrs at 37 degC by agar diffusion assay; type: functional; details: ATCC 10240, 24 h, read-out: DIZ
Summary of the method: (§2)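 Agar well diffusion. 50 μL of a 0.1 mM solution in 1:9 DMSO/MeOH was added to 9 mm wells in Standard I nutrient agar or Mueller Hinton II agar. Plates were incubated at 37 °C for 24 h, or 44 h for M. vaccae, then inhibition zones were read. Unclear zones were scored separately.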

Mycolicibacterium vaccae [11] = experiment: Antibacterial activity against Mycobacterium vaccae IMET10670 at 0.1 mM incubated for 44 hrs at 37 degC by agar diffusion assay; type: functional; details: IMET10670, 44 h, read-out: DIZ; summary of the method: as §2
Acinetobacter baumannii [12] = experiment: Antibacterial activity against Acinetobacter baumannii ATCC 17961 at 0.1 mM incubated for 24 hrs at 37 degC by agar diffusion assay; type: functional; details: ATCC 17961, 24 h, read-out: DIZ; summary of the method: as §2
Pseudomonas aeruginosa [13] = experiment: Antibacterial activity against wild type Pseudomonas aeruginosa K799 at 0.1 mM incubated for 24 hrs at 37 degC by agar diffusion assay; type: functional; details: K799, 24 h, read-out: DIZ; summary of the method: as §2
Pseudomonas aeruginosa [14] = experiment: Antibacterial activity against Pseudomonas aeruginosa K799/61 at 0.1 mM incubated for 24 hrs at 37 degC by agar diffusion assay; type: functional; details: K799/61, 24 h, read-out: DIZ; summary of the method: as §2
Escherichia coli [15] = experiment: Antibacterial activity against Escherichia coli X580 at 0.1 mM incubated for 24 hrs at 37 degC by agar diffusion assay; type: functional; details: X580, 24 h, read-out: DIZ; summary of the method: as §2
Escherichia coli [16] = experiment: Antibacterial activity against Escherichia coli DC0 at 0.1 mM incubated for 24 hrs at 37 degC by agar diffusion assay; type: functional; details: DC0, 24 h, read-out: DIZ; summary of the method: as §2
Escherichia coli [17] = experiment: Antibacterial activity against Escherichia coli DC2 at 0.1 mM incubated for 24 hrs at 37 degC by agar diffusion assay; type: functional; details: DC2, 24 h, read-out: DIZ; summary of the method: as §2
Bacillus subtilis [18] = experiment: Antibacterial activity against Bacillus subtilis ATCC 6633 at 0.1 mM incubated for 24 hrs at 37 degC by agar diffusion assay; type: functional; details: ATCC 6633, 24 h, read-out: DIZ; summary of the method: as §2
Staphylococcus aureus [19] = experiment: Antibacterial activity against Staphylococcus aureus SG511 at 0.1 mM incubated for 24 hrs at 37 degC by agar diffusion assay; type: functional; details: SG511, 24 h, read-out: DIZ; summary of the method: as §2
Mycolicibacterium vaccae [20] = experiment: Antibacterial activity against Mycobacterium vaccae IMET10670 assessed as unclear inhibition zone or inhibition zone with many colonies at 0.1 mM incubated for 44 hrs at 37 degC by agar diffusion assay; type: functional; details: IMET10670, 44 h, read-out: DIZ; summary of the method: as §2
Acinetobacter baumannii [21] = experiment: Antibacterial activity against Acinetobacter baumannii ATCC 17961 assessed as unclear inhibition zone or inhibition zone with many colonies at 0.1 mM incubated for 24 hrs at 37 degC by agar diffusion assay; type: functional; details: ATCC 17961, 24 h, read-out: DIZ; summary of the method: as §2
Pseudomonas aeruginosa [22] = experiment: Antibacterial activity against wild type Pseudomonas aeruginosa K799 assessed as unclear inhibition zone or inhibition zone with many colonies at 0.1 mM incubated for 24 hrs at 37 degC by agar diffusion assay; type: functional; details: K799, 24 h, read-out: DIZ; summary of the method: as §2
Pseudomonas aeruginosa [23] = experiment: Antibacterial activity against Pseudomonas aeruginosa K799/61 assessed as unclear inhibition zone or inhibition zone with many colonies at 0.1 mM incubated for 24 hrs at 37 degC by agar diffusion assay; type: functional; details: K799/61, 24 h, read-out: DIZ; summary of the method: as §2
Escherichia coli [24] = experiment: Antibacterial activity against Escherichia coli X580 assessed as unclear inhibition zone or inhibition zone with many colonies at 0.1 mM incubated for 24 hrs at 37 degC by agar diffusion assay; type: functional; details: X580, 24 h, read-out: DIZ; summary of the method: as §2
Escherichia coli [25] = experiment: Antibacterial activity against Escherichia coli DC0 assessed as unclear inhibition zone or inhibition zone with many colonies at 0.1 mM incubated for 24 hrs at 37 degC by agar diffusion assay; type: functional; details: DC0, 24 h, read-out: DIZ; summary of the method: as §2
Staphylococcus aureus [26] = experiment: Antibacterial activity against Staphylococcus aureus SG511 at 5 ug/ml incubated for 24 hrs at 37 degC by agar diffusion assay; details: SG511, 24 h, read-out: DIZ
Micrococcus luteus [27] = experiment: Antibacterial activity against Micrococcus luteus ATCC 10240 at 5 ug/ml incubated for 24 hrs at 37 degC by agar diffusion assay; type: functional; details: ATCC 10240, 24 h, read-out: DIZ
Summary of the method: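 Agar well diffusion: the drug was dissolved in water and added to 9 mm wells cut in Standard I Nutrient Agar or Mueller Hinton II agar seeded with the strain. Inhibition zone diameters were read after 24 h at 37 °C. Zones were scored as very unclear where the zone boundary was indistinct.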

Mycolicibacterium vaccae [28] = experiment: Antibacterial activity against Mycobacterium vaccae IMET10670 at 5 ug/ml incubated for 44 hrs at 37 degC by agar diffusion assay; type: functional; details: IMET10670, 44 h, read-out: DIZ
Summary of the method: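 Agar well diffusion with the sample in H2O at 5 μg/mL. 50 μL was added to 9 mm wells in nutrient or Mueller Hinton II agar. Plates were incubated at 37 °C for 24 h, or 44 h for M. vaccae, and inhibition zones were read.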

Escherichia coli [29] = experiment: Antibacterial activity against Escherichia coli DC0 at 5 ug/ml incubated for 24 hrs at 37 degC by agar diffusion assay; details: DC0, 24 h, read-out: DIZ
Bacillus subtilis [30] = experiment: microbe, parasite or virus in culture; details: ATCC 6633, 24 h, read-out: DIZ
Acinetobacter baumannii [31] = experiment: microbe, parasite or virus in culture; details: ATCC 17961, 24 h, read-out: DIZ
Pseudomonas aeruginosa [32] = experiment: microbe, parasite or virus in culture; details: K799, 24 h, read-out: DIZ
Pseudomonas aeruginosa [33] = experiment: microbe, parasite or virus in culture; details: K799/61, 24 h, read-out: DIZ
Bacillus subtilis [34] = experiment: microbe, parasite or virus in culture; details: ATCC 6633, 24 h, read-out: DIZ; remark: listed apart in the source
Acinetobacter baumannii [35] = experiment: microbe, parasite or virus in culture; details: ATCC 17961, 24 h, read-out: DIZ; remark: listed apart in the source
Pseudomonas aeruginosa [36] = experiment: microbe, parasite or virus in culture; details: K799/61, 24 h, read-out: DIZ; remark: listed apart in the source

| Compound | MIC (Bacillus subtilis [1]) [µM] | MIC (Staphylococcus aureus [2]) [µM] | MIC (Micrococcus luteus [3]) [µM] | MIC (Mycolicibacterium vaccae [4]) [µM] | MIC (Acinetobacter baumannii [5]) [µM] | MIC (Pseudomonas aeruginosa [6]) [µM] | MIC (Pseudomonas aeruginosa [7]) [µM] | MIC (Escherichia coli [8]) [µM] | MIC (Escherichia coli [9]) [µM] | zone of inhibition at 100 µM (Micrococcus luteus [10]) [mm] | zone of inhibition at 100 µM (Mycolicibacterium vaccae [11]) [mm] | zone of inhibition at 100 µM (Acinetobacter baumannii [12]) [mm] | zone of inhibition at 100 µM (Pseudomonas aeruginosa [13]) [mm] | zone of inhibition at 100 µM (Pseudomonas aeruginosa [14]) [mm] | zone of inhibition at 100 µM (Escherichia coli [15]) [mm] | zone of inhibition at 100 µM (Escherichia coli [16]) [mm] | zone of inhibition at 100 µM (Escherichia coli [17]) [mm] | zone of inhibition at 100 µM (Bacillus subtilis [18]) [mm] | zone of inhibition at 100 µM (Staphylococcus aureus [19]) [mm] | further results |
| --- | --- | --- | --- | --- | --- | --- | --- | --- | --- | --- | --- | --- | --- | --- | --- | --- | --- | --- | --- | --- |
| CC(C)(C)CC(=O)N1CCN(c2cc3c(cc2F)c(=O)c(C(=O)O)cn3C2CC2)CC1 | < 0.05 | 0.4 (≈ 0.172 µg/mL) | 12.5 (≈ 5.37 µg/mL) | 2 (≈ 0.859 µg/mL) | 25 (≈ 10.7 µg/mL) | > 100 | > 100 | > 100 | 100 (≈ 42.9 µg/mL) |  |  |  |  |  |  |  |  |  |  |  |
| CC1=C(N)C(=O)C(C(C)(C)CC(=O)O)=C(C)C1=O |  |  |  |  |  |  |  |  |  | 0 | 0 | 0 | 0 | 0 | 0 | 0 | 0 | 0 | 0 |  |
| CC1=C(N)C(=O)C(C(C)(C)CC(=O)N2CCN(c3cc4c(cc3F)c(=O)c(C(=O)O)cn4C3CC3)CC2)=C(C)C1=O | < 0.05 | < 0.05 | 12.5 (≈ 7.06 µg/mL) | 2 (≈ 1.13 µg/mL) | 0.6 (≈ 0.339 µg/mL) | 2.5 (≈ 1.41 µg/mL) | 5 (≈ 2.82 µg/mL) | 25 (≈ 14.1 µg/mL) | 12.5 (≈ 7.06 µg/mL) | 17 | 24 | 24 | 22 | 31 | 31 | 16 | 23 | 36 | 31 | zone of inhibition at 100 µM (Mycolicibacterium vaccae [20]): 30 mm; zone of inhibition at 100 µM (Acinetobacter baumannii [21]): 30 mm; zone of inhibition at 100 µM (Pseudomonas aeruginosa [22]): 32 mm; zone of inhibition at 100 µM (Pseudomonas aeruginosa [23]): 35 mm; zone of inhibition at 100 µM (Escherichia coli [24]): 37 mm; zone of inhibition at 100 µM (Escherichia coli [25]): 23 mm |
| CC(C)(C)OC(=O)N1CCN(c2cc3c(cc2F)c(=O)c(C(=O)O)cn3C2CC2)CC1 | < 0.05 | 0.4 (≈ 0.173 µg/mL) | > 100 | 2 (≈ 0.863 µg/mL) | > 100 | > 100 | > 100 | > 100 | > 100 |  |  |  |  |  |  |  |  |  |  |  |
| CC1=CC(=O)C(C(C)(C)CC(=O)O)=C(C)C1=O | 50 (≈ 11.8 µg/mL) | > 100 | 50 (≈ 11.8 µg/mL) | 80 (≈ 18.9 µg/mL) | > 100 | > 100 | > 100 | > 100 | > 100 | 0 | 0 | 0 | 0 | 0 | 0 | 0 | 0 | 0 | 0 |  |
| O=C(O)c1cn(C2CC2)c2cc(N3CCNCC3)c(F)cc2c1=O [CIPROFLOXACIN] | 0.03 (≈ 0.00994 µg/mL) | 0.47 (≈ 0.156 µg/mL) | 8 (≈ 2.65 µg/mL) | 0.47 (≈ 0.156 µg/mL) | 0.24 (≈ 0.0795 µg/mL) | 0.47 (≈ 0.156 µg/mL) | 0.24 (≈ 0.0795 µg/mL) | 0.47 (≈ 0.156 µg/mL) | 0.24 (≈ 0.0795 µg/mL) |  |  |  |  |  |  |  |  |  |  | zone of inhibition at 5 µg/mL (Staphylococcus aureus [26]): 21 mm; zone of inhibition at 5 µg/mL (Micrococcus luteus [27]): 0 mm; zone of inhibition at 5 µg/mL (Mycolicibacterium vaccae [28]): 23 mm; zone of inhibition at 5 µg/mL (Escherichia coli [29]): 18 mm; zone of inhibition at 1.66 µg/mL (Bacillus subtilis [30]): 20 mm; zone of inhibition at 5 µg/mL (Acinetobacter baumannii [31]): 18 mm; zone of inhibition at 1.66 µg/mL (Pseudomonas aeruginosa [32]): 15 mm; zone of inhibition at 1.66 µg/mL (Pseudomonas aeruginosa [33]): 19 mm; zone of inhibition at 1.66 µg/mL (Bacillus subtilis [34]): 24 mm; zone of inhibition at 5 µg/mL (Acinetobacter baumannii [35]): 21 mm; zone of inhibition at 1.66 µg/mL (Pseudomonas aeruginosa [36]): 24 mm |

Reference: ChEMBL document CHEMBL3585272, “Syntheses and Antibacterial Activity of N-Acylated Ciprofloxacin Derivatives Based on the Trimethyl Lock” (ACS Med Chem Lett, 2015)
